APP 5'UTR act: activates APP 5'UTR luciferase reporter | SH-SY5Y APP 5'UTR luciferase reporter, luminescence; zero percent = DMSO vehicle wells | activation, % at 2 µM | 190,000 compounds, 1% hits | AID 1276;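 active = activation above a set limit, based on mean plus 3 SD of controls, cut at about 140% in these data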
STAT3 inh: STAT3 signaling inhibition; inhibition, % at 5.5 µM; U3A cells, IL-6 STAT3-luciferase reporter, luminescence; host cell line lacks STAT1; 190,000 compounds, 0.89% hits;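 active = inhibition above the mean inhibition across all screened compounds plus 3 SD, cut at about 44% in these data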
NF-kB neuron act: NF-kB expression increase, human neuronal cells; fold change at 12.5 µM; NF-kB reporter expression; active compounds read high; AID 1239; 190,000 compounds, 1.6% hits; in the data active = fold change above about 3.3
STAT3 act-1: activators of IL-6 induced STAT3 signaling; U3A cells, IL-6 STAT3-luciferase reporter, luminescence; 100% = signal with IL-6 EC80 alone; activation (% of control), % at 5.6 µM; 190,000 compounds, 0.91% hits; AID 871;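 active = activation above the screen-wide mean of compound activation plus 3 SD, cut at about 130% in these data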
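Test system: Human STAT1-deficient U3A cells with stable STAT3-luciferase reporter | Also added: Interleukin-6, 33 ng/mL | Timing: Compound pre-incubation 1 h before IL-6, then 6 h stimulation at 37 °C | Technique: Luciferase reporter luminescence | Read-out: Percent of IL-6-only median luminescence | Benchmarks: IL-6-only wells as 100% reference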
STAT1 act-1: STAT1 signaling activation; NIH 3T3 STAT1-luciferase reporter, IFN-gamma, luminescence; 100% = IFN-gamma alone, no compound; activation (% of control), % at 5.5 µM; 200,000 compounds, 2.6% hits;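 active = activation above the screen-wide mean activation plus 3 SD, cut at about 130% in these data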
STAT1 inh: STAT1 signaling inhibition. 200,000 compounds, 0.35% hits. NIH 3T3 STAT1-luciferase reporter, IFN-gamma, luminescence. AID 920. inhibition, % at 5.5 µM;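 active = inhibition above a set limit, the mean inhibition across all tested compounds plus 3 SD, cut at about 34% in these data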
STAT3 act-2: confirmation of STAT3 signaling activators; shares compounds with STAT3 act-1; U3A STAT3-luciferase reporter, IL-6 potentiation, luminescence; U3A cells lack STAT1; 100 means same as IL-6 alone; potentiation (% of control), % at 5.7 µM; 1,200 compounds, 64% hits; AID 1267;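 active = percent activation of the STAT3 luciferase reporter above a set limit taken from the earlier primary screen, cut at about 130% in these data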
NFkB act STAT3ct: counter-screen for STAT3 activators: NF-kappaB activation; 1,200 compounds, 11% hits; human cells, NF-kappaB reporter activation; activation (% of control), % at 5.7 µM; shares compounds with STAT3 act-1; in the data active = activation above about 120%;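 note: reporter induced by TNF-alpha stimulation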
STAT1 act-2: counter-screen for STAT3 activators: STAT1 activation | shares compounds with STAT3 act-1 | NIH 3T3 STAT1-luciferase reporter, IFN-gamma, luminescence | activation (% of control), % at 5.7 µM | 1,200 compounds, 13% hits | AID 1318;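 active = activation above the solvent-only control well mean plus 3 SD, set per screening run, cut at about 120% in these data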
Each line names hits and unclear results; the compound was inactive in the other large screens (follow-up assays come after a bar, where shown). Most compounds without a hit are left out; they make up all but 4.9% or so of the library.

CCOc1cc(/C=N/NC(=O)c2cccnc2)cc(Br)c1OCC(N)=O	none (no result: NF-kB neuron act)
CCOc1ccc(C(=O)Nc2cccc3ncccc23)cc1Br	none
Cc1csc2nc(CSc3nc4ccccc4o3)cn12	none
Cc1ccc(-c2nnn3c2nc(Cl)c2ccccc23)cc1	STAT3 act-1 147.3 | STAT3 act-2 145.3 | NFkB act STAT3ct inactive | STAT1 act-2 inactive
COc1ccc(C)cc1S(=O)(=O)N(C)CC(=O)NC1CCCCCC1	STAT3 act-1 136 | STAT3 act-2 inactive | NFkB act STAT3ct inactive | STAT1 act-2 inactive
O=C(CSc1nnc(-c2ccccc2)o1)OCc1ccccc1	none
CCC(=O)N1CCN(c2ccccc2NC(=O)COc2ccccc2Cl)CC1	STAT3 act-1 156 | STAT3 act-2 143 | NFkB act STAT3ct inactive | STAT1 act-2 inactive
CC(=O)Nc1c(C(=O)O)oc2ccc(Cl)cc12	STAT3 act-1 140 | STAT3 act-2 inactive | NFkB act STAT3ct inactive | STAT1 act-2 inactive
COc1ccc(/C=C2\COc3ccccc3C2=O)cc1OC	none
CN(C)/C=C/C(=O)c1ccc(Br)s1	none
O=c1oc(Nc2cccc(F)c2)nc2ccccc12	none
Cc1c(Cl)ccc2c1NC(=O)[C@]21[C@@H]2C(=O)N(Cc3ccccc3)C(=O)[C@@H]2[C@@H]2CCCN21	STAT3 act-1 141 | STAT3 act-2 inactive | NFkB act STAT3ct inactive | STAT1 act-2 inactive
c1ccc2c(c1)CCCN2c1nc2ccccc2n2cnnc12	STAT3 act-1 164 | STAT3 act-2 163 | NFkB act STAT3ct inactive | STAT1 act-2 inactive
CNC(=S)N1CCN(c2nc3ccccc3s2)CC1	none
Fc1ccc2nc(Nc3nc4c(F)cccc4s3)sc2c1	STAT3 act-1 140 | STAT3 act-2 169 | NFkB act STAT3ct inactive | STAT1 act-2 130
Cc1cc(NC(=O)CSc2nc3c([nH]c4ccccc43)c(=O)n2-c2cccc(C(F)(F)F)c2)no1	STAT3 act-1 147.8 | STAT3 act-2 138.1 | NFkB act STAT3ct inactive | STAT1 act-2 inactive
Cc1ccc(S(=O)(=O)N(C)c2ccc3sc(C)nc3c2)cc1	none
CCc1ccccc1NC(=O)c1cnc2n(c1=O)CCS2	none
Brc1cccc(-c2cnco2)c1	none
Cc1ccc(-c2nc3ccccc3n3nnnc23)cc1	STAT3 act-1 174 | STAT3 act-2 185 | NFkB act STAT3ct 131 | STAT1 act-2 148
O=C(COc1ccccc1Cl)Nc1cc(Cl)ccc1O	STAT3 act-1 166 | STAT3 act-2 161 | NFkB act STAT3ct inactive | STAT1 act-2 inactive
O=C(CN1CCCCCC1)N/N=C/c1cccc(Cl)c1Cl	none
Cc1ccc(-c2noc(/C=C/c3ccccc3)n2)cc1	none
COc1ccc2[nH]c(=O)c3c(c2c1)OC(C)(C)C=C3	STAT3 act-1 137 | STAT3 act-2 inactive | NFkB act STAT3ct inactive | STAT1 act-2 inactive
CCCn1c(=O)c(C(=O)Nc2ccccc2)c(O)c2ccccc21	STAT3 act-1 137 | STAT3 act-2 inactive | NFkB act STAT3ct inactive | STAT1 act-2 inactive
COc1ccc(-c2nc3scc(-c4ccccc4)n3n2)cc1	STAT3 act-1 159.8 | STAT3 act-2 143.9 | NFkB act STAT3ct inactive | STAT1 act-2 inactive
O=S(=O)(N/N=C\c1ccc(-c2ccccc2Cl)o1)c1ccccc1	none
Cn1c(/N=C/c2cccs2)nc2ccccc21	STAT3 act-1 146.7 | STAT3 act-2 inactive | NFkB act STAT3ct inactive | STAT1 act-2 inactive
CSc1nsc(/C=C/Nc2ccc(C)cc2)c1C#N	STAT3 act-1 137 | STAT3 act-2 136 | NFkB act STAT3ct inactive | STAT1 act-2 inactive
Cc1nn(-c2ccccc2)c2c1C(c1cccs1)C(C#N)=C(N)O2 (configuration not stated)	STAT3 act-1 148 | STAT3 act-2 inactive | NFkB act STAT3ct inactive | STAT1 act-2 inactive
COC(=O)c1ccc(C(=O)OC)c(NC(=O)CN(c2ccc3c(c2)OCO3)S(C)(=O)=O)c1	none
CC(=O)NC(NC(=S)N1CCCCCC1)C(Cl)(Cl)Cl (configuration not stated)	none (no result: NF-kB neuron act)
CCC1=Nc2ccccc2NC2=C1C(=O)CCC2	STAT3 act-1 166 | STAT3 act-2 160 | NFkB act STAT3ct inactive | STAT1 act-2 123
Cc1ccc(NC(=O)Cn2cccc2)c(Br)c1	none
CC(NC(=O)Cc1cccs1)c1ccccc1 (configuration not stated)	none
Cc1cccc(Nc2nnc(SC/C(O)=C(\C#N)c3nc4ccccc4[nH]3)s2)c1	STAT3 act-1 143 | STAT3 act-2 153 | NFkB act STAT3ct inactive | STAT1 act-2 inactive
CCCCS(=O)(=O)Nc1ccc2cn[nH]c2c1	STAT3 act-1 143 | STAT3 act-2 139 | NFkB act STAT3ct inactive | STAT1 act-2 inactive
NC(=O)c1ccccc1NC(=S)NC(=O)c1ccc(Br)o1	none
CCCCN1C(=O)C(=Nc2cccc3cnccc23)c2ccccc21	none
CCS(=O)(=O)Nc1c(C(=O)OC)[nH]c2ccccc12	STAT3 act-1 139 | STAT3 act-2 inactive | NFkB act STAT3ct inactive | STAT1 act-2 inactive
Cc1ccc(CNC(=O)c2ccc(OCC3CCCO3)cc2)cc1 (configuration not stated)	none
CCOC(=O)C1=C(C)N(C)C(=S)NC1c1cc(OC)ccc1OC (configuration not stated)	none
COc1ccc(N(C(C)=O)c2nc(C)cc(C)c2C#N)c(OC)c1	STAT3 act-1 154 | STAT3 act-2 157 | NFkB act STAT3ct inactive | STAT1 act-2 inactive
COc1cc(OC)cc(C(=O)Oc2ccc(/C=N/Nc3nc4ccccc4s3)cc2OC)c1	STAT3 act-1 148 | STAT3 act-2 151 | NFkB act STAT3ct inactive | STAT1 act-2 155
CCOC(=O)CC(=O)CSc1nc(-c2ccc3c(c2)OCO3)cc(C(F)(F)F)c1C#N	STAT3 act-1 140 | STAT3 act-2 inactive | NFkB act STAT3ct inactive | STAT1 act-2 inactive

Compound activity from PubChem.
